DAGLB inhibitor = blocks human DAGLB lipase activity; Q8NCG7; HEK293T DAGLB membrane lysate, EnzChek fluorogenic substrate; inhibition, % at 5.17 µM; 0.059% of 340,000 active; in the data active = inhibition above about 34%
GPR7 antagonist = human neuropeptides B/W receptor 1 antagonism; GPR7-expressing cells, fluorescence antagonist assay; P48145; inhibition, % at 4.4 µM; 1.1% of 290,000 active; in the data active = inhibition above about 16%, passing the limit was not always enough;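 also: cells stimulated with the agonist NPW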
Target sequence (P48145 whole entry, looked up): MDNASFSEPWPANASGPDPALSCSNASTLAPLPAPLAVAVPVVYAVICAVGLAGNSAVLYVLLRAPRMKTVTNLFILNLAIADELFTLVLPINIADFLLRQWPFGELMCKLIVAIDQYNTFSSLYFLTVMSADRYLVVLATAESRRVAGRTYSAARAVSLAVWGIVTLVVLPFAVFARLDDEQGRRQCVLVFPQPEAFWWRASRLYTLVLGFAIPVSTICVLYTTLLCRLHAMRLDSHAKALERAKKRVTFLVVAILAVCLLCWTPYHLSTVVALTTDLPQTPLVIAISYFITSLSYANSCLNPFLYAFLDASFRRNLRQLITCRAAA
MPTP inh = blocks calcium-induced mitochondrial swelling; inhibition, % at 10 µM; isolated mouse mitochondria, Ca2+ swelling absorbance, 30 min; 1.4% of 360,000 active;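 active = inhibition of 50% or more, scaled per plate between neutral and stimulator controls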
TAAR1 antagonist = antagonists of human TAAR1; 1.5% of 360,000 active; AID 624466; CHO RD-HGA16 TAAR1, Fluo-8 calcium fluorescence, antagonist; inhibition, % at 3 µM;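 active = inhibition above a per-plate cutoff, the mean inhibition of test compounds on that plate plus 3 SD, cut at about 49% in these data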
Target sequence (Q96RJ0 whole entry, looked up): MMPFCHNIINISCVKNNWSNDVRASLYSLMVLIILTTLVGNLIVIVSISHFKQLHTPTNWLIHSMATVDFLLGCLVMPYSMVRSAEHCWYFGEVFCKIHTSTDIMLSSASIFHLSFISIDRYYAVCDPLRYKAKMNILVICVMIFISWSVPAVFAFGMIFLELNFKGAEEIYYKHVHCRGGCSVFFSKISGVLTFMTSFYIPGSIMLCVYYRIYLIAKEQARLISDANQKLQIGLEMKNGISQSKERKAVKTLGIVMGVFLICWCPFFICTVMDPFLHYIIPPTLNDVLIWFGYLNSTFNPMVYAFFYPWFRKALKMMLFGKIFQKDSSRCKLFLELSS
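Test system: RD-HGA16 CHO cells with stable hTAAR1 and Gα16 / Probe or stimulus: EC80 β-phenethylamine stimulus / Times: seeding 17-24 h prior, 75-min 37 °C, 30-min RT dye loading / Detection: Fluo-8 calcium-sensitive fluorescence / Read-out basis: % inhibition scaled between DMSO and EC80 PEA controls / Repeats: singlicate, one well per test compound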
TAAR1 agonist = human TAAR1 agonism. CHO RD-HGA16 TAAR1, Fluo-8 calcium fluorescence; vehicle wells 0%, saturating PEA agonist 100%. activation, % at 3 µM. 0.99% of 360,000 active. AID 624467;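 active = activation above the mean activation of all test compounds in the run plus 3 SD, cut at about 38% in these data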
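Repeats: no replicates (n 1) | Material: CHO-derived RD-HGA16 cells with stable Gα16 and human TAAR1 | Technique: Kinetic Fluo-8 calcium fluorescence | Schedule: 17-24 h seeding, 75 min 37 °C dye, 30 min RT | Evaluation: % activation from peak over basal fluorescence ratio, DMSO-to-PEA scaled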
TAAR1 ag confirm = confirmation of human TAAR1 agonists. shares compounds with TAAR1 agonist. CHO RD-HGA16 TAAR1, Fluo-8 calcium fluorescence; scaled: DMSO 0%, maximal phenethylamine 100%. activation, % at 3 µM. 82% of 2,400 active;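 active = activation above a cutoff set at the run's mean compound activation plus 3 SD, cut at about 39% in these data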
Ga16 nonsel ag = nonselective agonist in parental cells, TAAR1 agonist counter-screen | 50% of 2,400 active | shares compounds with TAAR1 agonist | activation, % at 3 µM | CHO-Ga16 parental, Fluo-8 calcium fluorescence; normalized to maximal ATP response, DMSO zero | AID 651787;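 active = activation above the run cutoff, the mean activation over all tested wells plus 3 SD, cut at about 12% in these data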
TAAR1 desensitize = counter-screen for human TAAR1 agonists: agonists that desensitize TAAR1; shares compounds with TAAR1 agonist; inhibition, % at 3 µM; AID 651951; 46% of 2,400 active; CHO RD-HGA16 hTAAR1, Fluo-8 calcium, beta-PEA response inhibition;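 active = inhibition above the run cutoff, the mean inhibition of all test compounds plus 3 SD, cut at about 49% in these data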;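 also: beta-PEA stimulus applied at its EC80; loss of beta-PEA calcium signal after compound pretreatment read as receptor desensitization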
Ga16 nonsel ant = nonselective Ga16 antagonism, counter-screen. AID 651952. CHO-Ga16 ATP-induced calcium, Fluo-8 fluorescence. 39% of 2,400 active. shares compounds with TAAR1 agonist. inhibition, % at 3 µM;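 active = inhibition above the plate's mean compound inhibition plus 3 SD, computed per plate, cut at about 22% in these data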
Of the large screens only hits and unclear results are named; the others gave an inactive call (follow-up assays come after a bar, where shown). Most compounds without a hit are left out; they make up all but 4% or so of the library.

Cc1cc(S(=O)(=O)Nc2cccc(Cl)c2)c(C)s1	TAAR1 agonist 40.2 (no result: DAGLB inhibitor) | TAAR1 ag confirm 60.1 | Ga16 nonsel ag inactive | TAAR1 desensitize inactive | Ga16 nonsel ant inactive
CN(Cc1cccs1)C(=O)CCc1c[nH]c2ccccc12	none
COCCCNC(=O)CCc1nc(-c2ccccc2Cl)no1	none
COC(=O)C[C@@H]1C=C[C@H](NC(=O)Nc2ccc(F)cc2)[C@@H](CO)O1	none (no result: DAGLB inhibitor, GPR7 antagonist)
ClC(/C=N/n1cnnc1)=C/c1ccccc1	TAAR1 agonist 76 | TAAR1 ag confirm 62 | Ga16 nonsel ag 30 | TAAR1 desensitize inactive | Ga16 nonsel ant inactive
Cc1ccc(Nc2cc(C)nc(N3CCOCC3)n2)cc1	TAAR1 agonist 42 | TAAR1 ag confirm inactive | Ga16 nonsel ag inactive | TAAR1 desensitize inactive | Ga16 nonsel ant inactive
O=C(O)C1OC1(c1ccccc1Cl)c1ccccc1Cl (centres undefined)	none (no result: GPR7 antagonist)
CCCOc1ccc(C(=O)NNC(=S)NC(C)=O)cc1	none
O=[N+]([O-])c1cc(Cl)c2cccnc2c1O	TAAR1 agonist 44.0 | TAAR1 ag confirm inactive | Ga16 nonsel ag inactive | TAAR1 desensitize inactive | Ga16 nonsel ant inactive
CC(=NCCc1ccccc1)C1=C(O)COC1=O	TAAR1 agonist 82.8 | TAAR1 ag confirm 77.8 | Ga16 nonsel ag inactive | TAAR1 desensitize inactive | Ga16 nonsel ant inactive
Cc1cc(N(C)C)nc(Nc2ccccc2)n1	TAAR1 antagonist 87, TAAR1 agonist 92 (no result: GPR7 antagonist) | TAAR1 ag confirm 108 | Ga16 nonsel ag inactive | TAAR1 desensitize 99 | Ga16 nonsel ant inactive
COc1ccc(OC)c(NC(=O)CCNS(=O)(=O)c2ccc3c(c2)CC(C)N3C(C)=O)c1 (centres undefined)	none (no result: GPR7 antagonist)
COc1ccc(CC(=O)NCC2CCN(C(=O)C(=O)c3cc4ccccc4o3)CC2)cc1	none (no result: DAGLB inhibitor, GPR7 antagonist, MPTP inh)
Brc1ccc(C2=CC(c3cccs3)n3ncnc3N2)cc1 (centres undefined)	TAAR1 antagonist 110, TAAR1 agonist 164 | TAAR1 ag confirm inactive | Ga16 nonsel ag 51 | TAAR1 desensitize 62 | Ga16 nonsel ant 57
CCc1nc2ccc(C(=O)NCCCn3ccnc3)cn2c1N(C)C(=O)C1CCCCC1	none (no result: DAGLB inhibitor, GPR7 antagonist)
N/C(Cc1ccc(Cl)cc1Cl)=N\OC(=O)c1ccccc1F	none
N#C/C(=C/C=C/c1ccccc1)C(=O)Nc1ccccc1	TAAR1 agonist 74 | TAAR1 ag confirm inactive | Ga16 nonsel ag 25 | TAAR1 desensitize inactive | Ga16 nonsel ant 26
CCN1CCc2c(sc(NC(=O)Cc3ccccc3)c2C(N)=O)C1	none
CCc1c(Cc2cccc(F)c2)ncn1CCc1ccccc1OC	TAAR1 agonist 40 (no result: DAGLB inhibitor, GPR7 antagonist, MPTP inh) | TAAR1 ag confirm 50 | Ga16 nonsel ag inactive | TAAR1 desensitize inactive | Ga16 nonsel ant inactive
CN(CCNC(=O)c1ccc(N2CCCC2=O)cc1)CCc1ccccc1	TAAR1 agonist 53 | TAAR1 ag confirm 62 | Ga16 nonsel ag inactive | TAAR1 desensitize inactive | Ga16 nonsel ant inactive
COc1ccc(/C=C/C(=O)c2ccc([N+](=O)[O-])o2)cc1OC	TAAR1 agonist 59 (no result: DAGLB inhibitor, GPR7 antagonist, MPTP inh) | TAAR1 ag confirm 47 | Ga16 nonsel ag 17 | TAAR1 desensitize 49 | Ga16 nonsel ant 31
CCOc1ccc(N2C(=O)C3ON(c4ccccc4)C(c4cccs4)C3C2=O)cc1 (centres undefined)	none
COc1ccc(-c2c(C)nc3c(-c4ccsc4)cnn3c2N)cc1	none
O=C(O)C1C2CCC(C2)C1C(=O)NCCc1ccc(F)cc1 (centres undefined)	TAAR1 antagonist 79, TAAR1 agonist 78 | TAAR1 ag confirm 77 | Ga16 nonsel ag inactive | TAAR1 desensitize 55 | Ga16 nonsel ant inactive
c1ccc(C2(CN3CCNC[C@H]3Cc3cccc4ccccc34)CC2)cc1	TAAR1 agonist 44 (no result: GPR7 antagonist) | TAAR1 ag confirm 47 | Ga16 nonsel ag 19 | TAAR1 desensitize inactive | Ga16 nonsel ant 26
O=C(O)c1ccccc1-c1ccc(/C=C/c2cc(C(F)(F)F)[nH]c(=O)n2)o1	TAAR1 agonist 237 | TAAR1 ag confirm 69 | Ga16 nonsel ag 117 | TAAR1 desensitize inactive | Ga16 nonsel ant 28
CC(=O)c1ccc(NC(=O)CC(NCCC2=CCCCC2)C(=O)O)cc1 (centres undefined)	TAAR1 agonist 45 | TAAR1 ag confirm 74 | Ga16 nonsel ag inactive | TAAR1 desensitize inactive | Ga16 nonsel ant inactive
Cc1cc(NS(=O)(=O)c2ccc(NC(=S)NC(=O)c3ccc(C(C)(C)C)cc3)cc2)no1	TAAR1 agonist 45 | TAAR1 ag confirm inactive | Ga16 nonsel ag inactive | TAAR1 desensitize inactive | Ga16 nonsel ant inactive
C[C@]1(O)CC(=O)C=C[C@H]1Nc1ccccc1	none (no result: GPR7 antagonist)
O=C(CSc1nnc(-c2ccc(Cl)cc2)n1Cc1ccco1)Nc1ccc2c(c1)OCCO2	none
O=C(N/N=C\c1ccccc1OCc1ccccc1)c1ccco1	none
Cc1nc2c(-c3ccccc3)c(C)nn2c(C)c1CCC(=O)NCc1ccco1	none
Clc1ccc(Cn2ncc3c(NCc4ccccc4)ncnc32)cc1	TAAR1 agonist 53 | TAAR1 ag confirm 51 | Ga16 nonsel ag 38 | TAAR1 desensitize inactive | Ga16 nonsel ant 30
COc1cc2c(cc1OC)C(C)N(C(=O)[C@@H](NC(=O)c1ccccc1)C(C)C)CC2 (some centres undefined)	none
COc1cccc(-c2nc(CS(=O)(=O)CC(=O)N3CCc4ccccc4C3)c(C)o2)c1	TAAR1 agonist 67 | TAAR1 ag confirm 87 | Ga16 nonsel ag inactive | TAAR1 desensitize inactive | Ga16 nonsel ant inactive
O=C(c1cc(=O)[nH]c2ccccc12)N1CCN(Cc2ccc3c(c2)OCO3)CC1	none (no result: GPR7 antagonist)
COc1cccc(N2CCN(C(=O)CCc3nnc4ccc(N5CCCC5)nn34)CC2)c1	none
COCc1cc(N2CCNC[C@H]2C)ccc1N1CCN(Cc2ccccc2)[C@H](C)C1	none (no result: DAGLB inhibitor, GPR7 antagonist, MPTP inh)
COc1ccc(OC)c(CNS(=O)(=O)c2ccccc2Br)c1	none (no result: DAGLB inhibitor, GPR7 antagonist, MPTP inh)
Cc1cc(NS(=O)(=O)c2ccc(NC(=S)NC(=O)c3ccccc3)cc2)no1	none

Screening data: PubChem, several laboratories
